Test results taken from publication PMC7442746 (ACS chemical biology, 2020).

Key:
[1] = biological target: T1, recombinant human HDAC10 (TwinStrep-HDAC10 fusion protein) (Homo sapiens, UniProt Q969S8); test: Differential scanning fluorimetry; assay type: binding; details: protein 3 μM, inhibitor 6 μM; for melting temperature (Tm) of TwinStrep-HDAC10 with inhibitor: Tm 65.90 °C with 0.6% DMSO, n = 2
T1 sequence (Q969S8 1-669): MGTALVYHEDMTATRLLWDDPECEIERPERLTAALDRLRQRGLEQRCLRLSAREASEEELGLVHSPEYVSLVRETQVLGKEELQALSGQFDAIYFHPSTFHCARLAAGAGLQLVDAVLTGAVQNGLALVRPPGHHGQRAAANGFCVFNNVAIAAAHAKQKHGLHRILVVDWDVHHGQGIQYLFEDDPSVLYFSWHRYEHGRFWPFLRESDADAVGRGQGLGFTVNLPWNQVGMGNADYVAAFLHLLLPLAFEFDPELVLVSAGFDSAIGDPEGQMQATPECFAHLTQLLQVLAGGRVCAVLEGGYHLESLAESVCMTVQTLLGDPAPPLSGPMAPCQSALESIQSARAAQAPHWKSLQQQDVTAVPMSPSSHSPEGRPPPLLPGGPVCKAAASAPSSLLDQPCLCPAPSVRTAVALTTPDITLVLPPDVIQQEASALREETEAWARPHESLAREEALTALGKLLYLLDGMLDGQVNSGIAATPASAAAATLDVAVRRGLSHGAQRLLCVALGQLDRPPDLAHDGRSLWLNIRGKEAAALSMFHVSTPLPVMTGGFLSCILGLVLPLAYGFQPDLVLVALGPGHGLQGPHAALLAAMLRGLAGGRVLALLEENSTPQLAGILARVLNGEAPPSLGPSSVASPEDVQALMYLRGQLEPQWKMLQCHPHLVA
Method in brief: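 Nano-DSF on recombinant human HDAC10 with an N-terminal TwinStrep tag. Protein at 3 μM and test compound at 6 μM (protein:inhibitor 1:2). Controls were protein alone and protein with DMSO, each run once. Compound runs were done twice and Tm reported as the mean of the two. Thermal shift was taken as the Tm change from the DMSO control.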

HDAC10 over HDAC6 = details: cited from earlier work
human HDAC10 = details: oxa analogue weaker than Tubastatin A; cited from earlier work

Structure (SMILES)	melting temperature (Tm) of TwinStrep-HDAC10 with inhibitor [1] [°C]	selectivity for inhibition of HDAC10 compared to HDAC6 (HDAC10 over HDAC6) [fold]	thermal shift ([1]; relative to DMSO control) [°C]	difference in HDAC10 binding affinity between Tubastatin A and its oxa analogue (human HDAC10) [fold]
CN1CCc2c(c3ccccc3n2Cc2ccc(C(=O)NO)cc2)C1 [Tubastatin A, reference compound]	72.94 ± 0.08	~8		
O=C(NO)c1ccc(Cn2c3c(c4ccccc42)COCC3)cc1 [oxa-Tubastatin A]	67.27 ± 0.01		1.37	52
